# Source: ChEMBL document CHEMBL4689842, “EUbOPEN Chemogenomics Library wave 1” (2021)
# What was measured:
# U2OS [1] = assay: Incucyte cell viability with U2OS; format: toxicity, cell-based; conditions: human, 10 µM, compound concentration 10 uM; further: filed as whole numbers so only -1 and 0 and 1 occur
# U2OS [2] = assay: Multiplex assay against U2OS; format: toxicity, cell-based; conditions: human
# Outline: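 Live cells carried four stains from seeding: Hoechst33342, BioTracker Green Microtubule Cytoskeleton Dye, MitoTracker Red and Annexin V Alexa Fluor 680. They were imaged on a CQ1 microscope at 37°C and 5% CO2 after compound addition. Using CellPathfinder machine-learning gating, cells were split into Hoechst high-intensity objects or normal cells, normal cells into healthy, pyknosed or fragmented nuclei, and pyknosed cells into mitotic or apoptotic; tubulin, mitochondrial-mass and membrane-permeability phenotypes are per cents of healthy-nucleus cells.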
# [3] = 12 h, 1 µM, compound concentration 1 uM, replicate 1
# [4] = 12 h, 1 µM, compound concentration 1 uM, replicate 2
# [5] = 12 h, 10 µM, compound concentration 10 uM, replicate 1
# [6] = 12 h, 10 µM, compound concentration 10 uM, replicate 2
# [7] = 24 h, 1 µM, compound concentration 1 uM, replicate 1
# [8] = 24 h, 1 µM, compound concentration 1 uM, replicate 2
# [9] = 24 h, 10 µM, compound concentration 10 uM, replicate 1
# [10] = 24 h, 10 µM, compound concentration 10 uM, replicate 2
structure (smiles),measurement,setting,value
CC[C@H](Nc1ncnc2[nH]cnc12)c1nc2cccc(F)c2c(=O)n1-c1ccccc1 [IDELALISIB],Growth Rate,"U2OS [1]; 0 h, replicate number 1, timepoint 0 hours",0
same,Growth Rate,"U2OS [1]; 6 h, replicate number 1, timepoint 6 hours",0
same,Growth Rate,"U2OS [1]; 12 h, replicate number 1, timepoint 12 hours",1
same,Growth Rate,"U2OS [1]; 12 h, replicate number 2, timepoint 12 hours",0
same,Growth Rate,"U2OS [1]; 18 h, replicate number 1, timepoint 18 hours",0
same,Growth Rate,"U2OS [1]; 24 h, replicate number 1, timepoint 24 hours",0
same,Population Apoptotic (%),U2OS [2]; [3],46%
same,Population Fragmented Nuclei (%),U2OS [2]; [3],1%
same,Population Healthy Nuclei (%),U2OS [2]; [3],88%
same,Population Hoechst High Intensity Objects (%),U2OS [2]; [3],3%
same,Population Membrane Permeable-Phenotype (%),U2OS [2]; [3],47%
same,Population Mitochondria Different-Phenotype (%),U2OS [2]; [3],10%
same,Population Mitotic Cells (%),U2OS [2]; [3],53%
same,Population Normal (%),U2OS [2]; [3],96%
same,Population Pyknosed Nuclei (%),U2OS [2]; [3],9%
same,Population Tubulin-Different-Phenotype (%),U2OS [2]; [3],34%
same,Total Cell Count,U2OS [2]; [3],162
same,Population Apoptotic (%),U2OS [2]; [4],14%
same,Population Fragmented Nuclei (%),U2OS [2]; [4],10%
same,Population Healthy Nuclei (%),U2OS [2]; [4],84%
same,Population Hoechst High Intensity Objects (%),U2OS [2]; [4],9%
same,Population Membrane Permeable-Phenotype (%),U2OS [2]; [4],45%
same,Population Mitochondria Different-Phenotype (%),U2OS [2]; [4],8%
same,Population Mitotic Cells (%),U2OS [2]; [4],85%
same,Population Normal (%),U2OS [2]; [4],90%
same,Population Pyknosed Nuclei (%),U2OS [2]; [4],5%
same,Population Tubulin-Different-Phenotype (%),U2OS [2]; [4],27%
same,Total Cell Count,U2OS [2]; [4],132
same,Population Apoptotic (%),U2OS [2]; [5],0%
same,Population Fragmented Nuclei (%),U2OS [2]; [5],5%
same,Population Healthy Nuclei (%),U2OS [2]; [5],86%
same,Population Hoechst High Intensity Objects (%),U2OS [2]; [5],11%
same,Population Membrane Permeable-Phenotype (%),U2OS [2]; [5],4%
same,Population Mitochondria Different-Phenotype (%),U2OS [2]; [5],18%
same,Population Mitotic Cells (%),U2OS [2]; [5],100%
same,Population Normal (%),U2OS [2]; [5],88%
same,Population Pyknosed Nuclei (%),U2OS [2]; [5],7%
same,Population Tubulin-Different-Phenotype (%),U2OS [2]; [5],90%
same,Total Cell Count,U2OS [2]; [5],180
same,Population Fragmented Nuclei (%),U2OS [2]; [6],8%
same,Population Healthy Nuclei (%),U2OS [2]; [6],88%
same,Population Hoechst High Intensity Objects (%),U2OS [2]; [6],16%
same,Population Mitochondria Different-Phenotype (%),U2OS [2]; [6],28%
same,Population Normal (%),U2OS [2]; [6],83%
same,Population Pyknosed Nuclei (%),U2OS [2]; [6],2%
same,Population Tubulin-Different-Phenotype (%),U2OS [2]; [6],15%
same,Total Cell Count,U2OS [2]; [6],130
same,Population Apoptotic (%),U2OS [2]; [7],45%
same,Population Fragmented Nuclei (%),U2OS [2]; [7],3%
same,Population Healthy Nuclei (%),U2OS [2]; [7],85%
same,Population Hoechst High Intensity Objects (%),U2OS [2]; [7],3%
same,Population Membrane Permeable-Phenotype (%),U2OS [2]; [7],28%
same,Population Mitochondria Different-Phenotype (%),U2OS [2]; [7],9%
same,Population Mitotic Cells (%),U2OS [2]; [7],54%
same,Population Normal (%),U2OS [2]; [7],96%
same,Population Pyknosed Nuclei (%),U2OS [2]; [7],10%
same,Population Tubulin-Different-Phenotype (%),U2OS [2]; [7],17%
same,Total Cell Count,U2OS [2]; [7],210
same,Population Apoptotic (%),U2OS [2]; [8],42%
same,Population Fragmented Nuclei (%),U2OS [2]; [8],9%
same,Population Healthy Nuclei (%),U2OS [2]; [8],77%
same,Population Hoechst High Intensity Objects (%),U2OS [2]; [8],5%
same,Population Membrane Permeable-Phenotype (%),U2OS [2]; [8],32%
same,Population Mitochondria Different-Phenotype (%),U2OS [2]; [8],15%
same,Population Mitotic Cells (%),U2OS [2]; [8],57%
same,Population Normal (%),U2OS [2]; [8],94%
same,Population Pyknosed Nuclei (%),U2OS [2]; [8],13%
same,Population Tubulin-Different-Phenotype (%),U2OS [2]; [8],15%
same,Total Cell Count,U2OS [2]; [8],148
same,Population Apoptotic (%),U2OS [2]; [9],33%
same,Population Fragmented Nuclei (%),U2OS [2]; [9],3%
same,Population Healthy Nuclei (%),U2OS [2]; [9],93%
same,Population Hoechst High Intensity Objects (%),U2OS [2]; [9],11%
same,Population Membrane Permeable-Phenotype (%),U2OS [2]; [9],2%
same,Population Mitochondria Different-Phenotype (%),U2OS [2]; [9],19%
same,Population Mitotic Cells (%),U2OS [2]; [9],66%
same,Population Normal (%),U2OS [2]; [9],88%
same,Population Pyknosed Nuclei (%),U2OS [2]; [9],2%
same,Population Tubulin-Different-Phenotype (%),U2OS [2]; [9],94%
same,Total Cell Count,U2OS [2]; [9],244
same,Population Apoptotic (%),U2OS [2]; [10],40%
same,Population Fragmented Nuclei (%),U2OS [2]; [10],9%
same,Population Healthy Nuclei (%),U2OS [2]; [10],82%
same,Population Hoechst High Intensity Objects (%),U2OS [2]; [10],8%
same,Population Membrane Permeable-Phenotype (%),U2OS [2]; [10],8%
same,Population Mitochondria Different-Phenotype (%),U2OS [2]; [10],30%
same,Population Mitotic Cells (%),U2OS [2]; [10],60%
same,Population Normal (%),U2OS [2]; [10],91%
same,Population Pyknosed Nuclei (%),U2OS [2]; [10],7%
same,Population Tubulin-Different-Phenotype (%),U2OS [2]; [10],21%
same,Total Cell Count,U2OS [2]; [10],146
